APP 5'UTR act = activates APP 5'UTR luciferase reporter; SH-SY5Y APP 5'UTR luciferase reporter, luminescence; zero percent = DMSO vehicle wells; activation, % at 2 µM; 190,000 tested, 1% active; AID 1276;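 active = activation above a set limit, based on mean plus 3 SD of controls, cut at about 140% in these data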
NF-kB neuron act = compounds increasing NF-kB expression in human neuronal cells; fold change at 12.5 µM; AID 1239; NF-kB reporter expression; active compounds read high; 190,000 tested, 1.6% active; in the data active = fold change above about 3.3
FLuc inh counter = inhibits firefly luciferase, flagging false hits in luciferase inhibition screens; 200,000 tested, 1.5% active; ATPLite firefly luciferase biochemical luminescence, 10 min; inhibition, % at 10 µM; P08659;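 active = inhibition above about 50% when tested at 10 µM, limit read from the data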
Target sequence (P08659 whole entry, looked up): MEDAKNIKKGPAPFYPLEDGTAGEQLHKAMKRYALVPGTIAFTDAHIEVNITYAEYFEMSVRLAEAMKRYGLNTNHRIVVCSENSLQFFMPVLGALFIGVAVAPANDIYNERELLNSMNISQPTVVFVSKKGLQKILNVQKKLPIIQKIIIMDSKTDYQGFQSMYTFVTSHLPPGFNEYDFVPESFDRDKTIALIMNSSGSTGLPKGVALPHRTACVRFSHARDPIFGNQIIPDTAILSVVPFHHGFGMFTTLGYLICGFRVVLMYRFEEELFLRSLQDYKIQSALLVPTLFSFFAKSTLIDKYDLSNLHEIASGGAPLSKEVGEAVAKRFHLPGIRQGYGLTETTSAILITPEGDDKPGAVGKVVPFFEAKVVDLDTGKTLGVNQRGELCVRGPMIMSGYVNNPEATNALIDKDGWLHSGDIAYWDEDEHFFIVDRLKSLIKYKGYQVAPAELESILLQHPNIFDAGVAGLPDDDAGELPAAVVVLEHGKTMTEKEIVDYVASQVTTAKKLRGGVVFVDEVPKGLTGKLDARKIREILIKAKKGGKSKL
APP 5UTR inh = APP translation inhibition; SH-SY5Y APP 5'UTR-luciferase reporter, luminescence; inhibition, % at 2 µM; 190,000 tested, 0.82% active;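 active = inhibition above a set limit, derived from the sample mean plus 3 SD, cut at about 45% in these data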
FLuc stim CS = affects firefly luciferase, flagging false hits in luciferase stimulation screens. P08659. ATPlite luciferase biochemical, luminescence, 10 min; 0 = ATP-free wells, 1 = DMSO control. activation factor at 10 µM. 200,000 tested, under 10 active. AID 1027;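 active = luciferase activation factor, scaled between plate controls, of at least 2 with compound at 10 µM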
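Material: Luciferase/luciferin reagent mix | Doses: Test compounds dosed from 2 mM stocks in 100% DMSO | Timing: 10 min incubation after luciferase reagent addition, room temperature | Measured by: Luminescence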
STAT1 act = STAT1 signaling activation | activation (% of control), % at 5.5 µM | 200,000 tested, 2.6% active | AID 932 | NIH 3T3 STAT1-luciferase reporter, IFN-gamma, luminescence; 100% = IFN-gamma alone, no compound;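 active = activation above the screen-wide mean activation plus 3 SD, cut at about 130% in these data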;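 note: raw ratio to IFN-gamma control signal so 100% means no change and 0% no light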
* marks the source's active call; other numbers are inactive results. A selection: hits, their analogues and other compounds. The true share with any hit is near 4.8%.

C(=C\c1ccc2ccccc2n1)/c1ccccc1 was read as APP 5'UTR act 176* and APP 5UTR inh -176.
For COc1ccc(-c2nnc(SCC(=O)Nc3ccccc3OC)o2)cc1 the results were APP 5'UTR act 117, NF-kB neuron act 4.1*, FLuc inh counter 6, APP 5UTR inh -117, FLuc stim CS 0.9 and STAT1 act 101.
For COC(=O)c1ccc(N/C(=N/S(=O)(=O)c2ccccc2)c2ccccc2)cc1 the results were APP 5'UTR act 2, NF-kB neuron act 0.93, FLuc inh counter -6, APP 5UTR inh -2, FLuc stim CS 1.1 and STAT1 act 97.
`FC(F)Oc1ccc(/C=N/c2c(-c3ccc(OC(F)F)cc3)nc3n2CCS3)cc1` gave APP 5'UTR act 6, NF-kB neuron act 1.1, FLuc inh counter 7, APP 5UTR inh -6, FLuc stim CS 0.9 and STAT1 act 101.
For Cc1ccc(/C=N/Nc2ccc3ccccc3n2)o1 the results were APP 5'UTR act 183*, NF-kB neuron act 3.2, FLuc inh counter 87*, APP 5UTR inh -183, FLuc stim CS 0.1 and STAT1 act 32.
N/C(=N\OS(=O)(=O)c1ccc(Cl)cc1)c1ccccn1 was read as APP 5'UTR act -6, NF-kB neuron act 1.3, FLuc inh counter -4, APP 5UTR inh 6, FLuc stim CS 1 and STAT1 act 107.
`Cc1csc(NC(=O)c2cc3c(s2)CCC3)n1` gave APP 5'UTR act 105, NF-kB neuron act 9.8*, FLuc inh counter 79*, APP 5UTR inh -105, FLuc stim CS 0.2 and STAT1 act 118.
CC1CCC2=NN(C(=O)c3ccco3)C(O)(C(F)(F)F)C2C1 (stereo not given) was read as APP 5'UTR act 2, NF-kB neuron act 1.3, FLuc inh counter -1, APP 5UTR inh -2, FLuc stim CS 1 and STAT1 act 107.
`CCOc1ccc(NC(=O)CN2C(=O)CSC(C)C2=O)cc1` (stereo not given) gave APP 5'UTR act 9, NF-kB neuron act 1.1, FLuc inh counter 39, APP 5UTR inh -9, FLuc stim CS 0.6 and STAT1 act 131*.
For N/C(=N\OC(=O)c1ccco1)c1cccc([N+](=O)[O-])c1 the results were APP 5'UTR act 38, NF-kB neuron act 1.4, FLuc inh counter 39, APP 5UTR inh -38, FLuc stim CS 0.6 and STAT1 act 128.
For Cc1ccccc1OCc1nc2c3c(ncn2n1)-c1ccccc1CC31CCCC1 the results were APP 5'UTR act 1, NF-kB neuron act 1.2, FLuc inh counter -2, APP 5UTR inh -1, FLuc stim CS 1 and STAT1 act 100.
`Cc1ccc(-c2nc(NCc3ccco3)n(S(C)(=O)=O)n2)cc1` gave APP 5'UTR act 19, NF-kB neuron act 2.8, FLuc inh counter -2, APP 5UTR inh -19, FLuc stim CS 1 and STAT1 act 144*.
For O=C(COC(=O)c1n[nH]c2ccccc12)NC(=O)NC1CCCC1 the results were APP 5'UTR act -10, NF-kB neuron act 0.99, FLuc inh counter -6, APP 5UTR inh 10, FLuc stim CS 1.1 and STAT1 act 101.
`CCc1ccc(NC(=O)Nc2cccs2)cc1` gave APP 5'UTR act 6, NF-kB neuron act 3.8*, FLuc inh counter 85*, APP 5UTR inh -6, FLuc stim CS 0.2 and STAT1 act 134*.
`O=C(Cn1nnc(-c2cccs2)n1)N1CCOCC1` gave APP 5'UTR act -1, NF-kB neuron act 1.2, FLuc inh counter -6, APP 5UTR inh 1, FLuc stim CS 1.1 and STAT1 act 99.
For O=C(OCc1nc2ccccc2s1)c1cccs1 the results were APP 5'UTR act -7, NF-kB neuron act 1.2, FLuc inh counter 30, APP 5UTR inh 7, FLuc stim CS 0.7 and STAT1 act 137*.
For O=C(c1ccc(Cl)cc1)c1cnc(-c2ccccc2)s1 the results were APP 5'UTR act 8, NF-kB neuron act 1.3, FLuc inh counter -1, APP 5UTR inh -8, FLuc stim CS 1 and STAT1 act 102.
Screening CN(C)/C=C/c1oc2ccc(O)cc2c1[N+](=O)[O-] returned APP 5'UTR act 17, NF-kB neuron act 2, FLuc inh counter 21, APP 5UTR inh -17, FLuc stim CS 0.8 and STAT1 act 123.
For CC(=Nc1ccc(C)cc1C)c1sc2ccccc2c1O the results were APP 5'UTR act 154*, NF-kB neuron act 4.8*, FLuc inh counter 85*, APP 5UTR inh -154, FLuc stim CS 0.2 and STAT1 act 143*.
Screening COCCn1c(/C=C/c2ccccc2)nc2ccccc21 returned APP 5'UTR act 109, NF-kB neuron act 3.9*, FLuc inh counter 86*, APP 5UTR inh -109, FLuc stim CS 0.1 and STAT1 act 146*.
O=c1c2ccccc2nc2c3ccccc3cnn12 was read as APP 5'UTR act 35, NF-kB neuron act 1.7, FLuc inh counter 17, APP 5UTR inh -35, FLuc stim CS 0.8 and STAT1 act 134*.
`CC(C(=O)NN)c1ccc([N+](=O)[O-])cc1` (stereo not given) gave APP 5'UTR act 7, NF-kB neuron act 0.96, FLuc inh counter -3, APP 5UTR inh -7, FLuc stim CS 1 and STAT1 act 103.
For O=c1c2c3c(sc2nc2n1CCCCC2)CCCCC3 the results were APP 5'UTR act 30, NF-kB neuron act 2.8, FLuc inh counter 6, APP 5UTR inh -30, FLuc stim CS 0.9 and STAT1 act 123.
Screening CN=c1scc(-c2ccccc2Br)n1/N=C/c1ccc[nH]1 returned APP 5'UTR act 174*, NF-kB neuron act 1.2, FLuc inh counter 54*, APP 5UTR inh -174, FLuc stim CS 0.5 and STAT1 act 84.
Cc1cccc(NC(=S)N2CCC(C(N)=O)(N3CCCCC3)CC2)c1C was read as APP 5'UTR act 1, NF-kB neuron act 0.97, FLuc inh counter -10, APP 5UTR inh -1, FLuc stim CS 1.1 and STAT1 act 98.
For CN=c1scc(C)n1/N=C/c1cc(Br)c(O)c(OC)c1 the results were APP 5'UTR act -3, NF-kB neuron act 1.9, FLuc inh counter 2, APP 5UTR inh 3, FLuc stim CS 1 and STAT1 act 103.
For Cn1c(CN2CCCC2)nc2cc(NC(=O)c3ccc(Cl)cc3)ccc21 the results were APP 5'UTR act 38, NF-kB neuron act 1.3, FLuc inh counter 6, APP 5UTR inh -38, FLuc stim CS 0.9 and STAT1 act 146*.
For Cc1ccc(C)c(Sc2ccc(NC(=O)CCl)cc2)c1 the results were APP 5'UTR act -60, NF-kB neuron act 3, FLuc inh counter -4, APP 5UTR inh 60*, FLuc stim CS 1 and STAT1 act 94.
For Cc1nc2ccccc2nc1N1CCC(C)CC1 the results were APP 5'UTR act -4, NF-kB neuron act 1.2, FLuc inh counter 0, APP 5UTR inh 4, FLuc stim CS 1 and STAT1 act 107.
